Assay results pooled from the literature.
Lines come from different studies, so protocols differ.

| SMILES | tested on | assay | system | setting | endpoint | value |
| --- | --- | --- | --- | --- | --- | --- |
| Cc1cc(/C=C/C#N)cc(C)c1Nc1ccnc(Nc2ccc(C#N)cc2)n1 | MT4 | cell growth or viability, MTT | – | 5 days | CC50 | > 5.46 µM |
| N#Cc1ccc(C[C@H](NC(=O)c2cc3ccc(F)cc3[nH]2)C(=O)N2CCc3ccccc32)cc1 | – | metabolic stability | rat, liver microsomes | 10 µM, 30 min, pH 7.4 | compound remaining | 90% |
| N#C[C@@]1(c2ccc3c(N)ncnn23)O[C@H](CO)[C@@H](O)[C@H]1O | – | – | dog, plasma | 1 µM | fraction unbound | 0.881 |
| N#Cc1ccc(C[C@H](Nc2ncc(-c3ccc(F)cc3)o2)C(=O)N2CCc3ccccc32)cc1 | – | metabolic stability | rat, liver microsomes | 10 µM, 30 min, pH 7.4 | compound remaining | 40% |
| Cc1cn([C@H]2C[C@H](N=[N+]=[N-])[C@@H](CO)O2)c(=O)[nH]c1=O | MT4 | cell growth or viability, MTT | – | 5 days | CC50 | > 7.48 µM |
| N#Cc1ccc(C[C@H](Nc2c(Nc3ccc(F)cc3)c(=O)c2=O)C(=O)N2CCc3ccccc32)cc1 | – | metabolic stability | rat, liver microsomes | 10 µM, 30 min, pH 7.4 | compound remaining | 35% |
| NS(=O)(=O)c1nnc(NC(=O)CCC2CC3CCC2C3)s1 (stereo not shown) | – | metabolic stability | mouse, liver microsomes | 1 h | compound remaining | 41% |
| Cc1cc(C#N)cc(C)c1Oc1nc(Nc2ccc(C#N)cc2)nc(N)c1Br | MT4 | cell growth or viability, MTT | – | 5 days | CC50 | > 4.59 µM |
| NS(=O)(=O)c1nnc(NC(=O)C2CCCC3(CCCCC3)C2)s1 (stereo not shown) | – | metabolic stability | mouse, liver microsomes | 1 h | compound remaining | 47.7% |
| COc1cc(-c2cc(C(C)=O)n3ccccc23)c(OC)cc1Cn1ccnc1 | – | metabolic stability | rat, liver microsomes | 1 µM, 1 h, pH 7.4 | compound remaining | 62% |
